# Entries after “also recorded” stand apart in the source; their conditions may differ. Like-named read-outs stand apart in the source and are kept apart here.
# Tests used:
# tubulin [1] = biological target: tubulin (Bos taurus, UniProt P81947+Q6B856); format: biochemical, bovine; conditions: for Effect on paclitaxel-induced tubulin assembly: 30 μM tubulin, 30 μM paclitaxel
# [2] = tested on: subtilisin-treated tubulin; assay: Paclitaxel-induced assembly of subtilisin-treated tubulin; format: biochemical, bovine; conditions: same tubulin concentration (10 μM)
# microtubules = microtubules (Bos taurus, UniProt P81947+Q6B856); assay: Lengths of paclitaxel-induced microtubules by electron microscopy; format: biochemical, bovine; conditions: for Mean microtubule length ± SD, Average / Mean microtubule length ± SD, Experiment I / Mean microtubule length ± SD, Experiment II: paclitaxel-induced microtubules
# Sequence of microtubules (P81947 whole entry): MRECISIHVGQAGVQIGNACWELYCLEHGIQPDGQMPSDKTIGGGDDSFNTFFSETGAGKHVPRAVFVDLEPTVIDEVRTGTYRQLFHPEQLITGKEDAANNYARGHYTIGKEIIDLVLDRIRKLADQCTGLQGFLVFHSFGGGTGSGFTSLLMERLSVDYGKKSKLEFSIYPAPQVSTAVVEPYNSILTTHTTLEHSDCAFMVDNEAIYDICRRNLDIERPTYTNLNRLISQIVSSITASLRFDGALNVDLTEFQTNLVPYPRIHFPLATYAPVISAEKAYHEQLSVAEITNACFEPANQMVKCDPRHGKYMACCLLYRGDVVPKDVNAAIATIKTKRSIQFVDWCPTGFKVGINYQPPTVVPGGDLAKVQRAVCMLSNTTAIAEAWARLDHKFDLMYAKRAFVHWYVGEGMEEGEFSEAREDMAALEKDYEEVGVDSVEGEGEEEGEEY
# Sequence of microtubules (Q6B856 whole entry): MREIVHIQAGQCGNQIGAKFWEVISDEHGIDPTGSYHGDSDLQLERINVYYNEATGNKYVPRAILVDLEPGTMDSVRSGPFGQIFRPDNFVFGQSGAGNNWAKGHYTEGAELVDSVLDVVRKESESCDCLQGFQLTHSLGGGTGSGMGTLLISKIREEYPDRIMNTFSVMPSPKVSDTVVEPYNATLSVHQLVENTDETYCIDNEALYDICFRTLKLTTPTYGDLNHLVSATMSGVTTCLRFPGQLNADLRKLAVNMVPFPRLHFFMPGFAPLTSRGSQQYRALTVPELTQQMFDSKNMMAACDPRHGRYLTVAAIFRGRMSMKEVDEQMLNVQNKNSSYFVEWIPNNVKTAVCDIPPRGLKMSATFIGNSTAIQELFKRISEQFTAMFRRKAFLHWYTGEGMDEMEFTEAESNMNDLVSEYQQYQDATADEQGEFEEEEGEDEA
# How it was run: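 Paclitaxel-induced polymers were formed with GDP at the stated levels and monitored turbidimetrically. Samples were placed on carbon-coated formvar copper grids and stained with 1% uranyl acetate. Lengths were measured from EM negatives.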
# [3] = tested on: taxoid site of microtubules; assay: Displacement of a fluorescent taxoid analog from microtubules; format: binding; conditions: fluorescence anisotropy; personal communication, Dr. Fernando Díaz
# tubulin E-site = conditions: read-out: Kd for GDP binding to the E-site; cited from earlier work
# tubulin with MAPs = tubulin with MAPs (Bos taurus, UniProt P81947+Q6B856); assay: Paclitaxel-induced tubulin assembly with heat-treated MAPs; format: biochemical, bovine
# Sequence of tubulin with MAPs (P81947 whole entry): as the sequence (P81947 whole entry) above
# Sequence of tubulin with MAPs (Q6B856 whole entry): as the sequence (Q6B856 whole entry) above
# tubulin [4] = assay: Critical concentration of tubulin for paclitaxel-induced assembly; format: biochemical, bovine; conditions: 10 μM paclitaxel
# How it was run: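 Bovine brain tubulin, MAP-free, carrying E-site GDP and N-site GTP, with no exogenous GTP or Mg2+. Assay buffer 0.1 M Mes (pH 6.9) with 10 μM paclitaxel, plus heat-treated MAPs or MAPs with GTP where indicated. Components mixed at 0 °C, held 2 min, jumped to 30 °C and followed about 30 min. Turbidity read at 350 nm.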
# tubulin [5] = conditions: paclitaxel, 37 °C, cited from earlier work
# Sequence of tubulin (Bos taurus, UniProt P81947+Q6B856) (P81947 whole entry): as the sequence (P81947 whole entry) above
# Sequence of tubulin (Bos taurus, UniProt P81947+Q6B856) (Q6B856 whole entry): as the sequence (Q6B856 whole entry) above
structure (smiles),measurement,setting,value
Nc1ncnc2c1ncn2[C@@H]1O[C@H](COP(=O)(O)OP(=O)(O)O)[C@@H](O)[C@H]1O [ADP],Effect on paclitaxel-induced tubulin assembly,tubulin [1]; no exogenous GTP,"had any inhibitory effect, nor did"
Nc1ncnc2c1ncn2[C@@H]1O[C@H](COP(=O)(O)OP(=O)(O)OP(=O)(O)O)[C@@H](O)[C@H]1O [ATP],Effect on paclitaxel-induced tubulin assembly,tubulin [1]; no exogenous GTP,weak inhibitory effect; also recorded: extensive inhibition; also recorded: inhibited
Nc1ccn([C@@H]2O[C@H](COP(=O)(O)OP(=O)(O)O)[C@@H](O)[C@H]2O)c(=O)n1 [CDP],Effect on paclitaxel-induced tubulin assembly,tubulin [1]; no exogenous GTP,"had any inhibitory effect, nor did"
Nc1ccn([C@@H]2O[C@H](COP(=O)(O)OP(=O)(O)OP(=O)(O)O)[C@@H](O)[C@H]2O)c(=O)n1 [CTP],Effect on paclitaxel-induced tubulin assembly,tubulin [1]; no exogenous GTP,Still weaker effects
Nc1nc2c(ncn2[C@@H]2O[C@H](COP(=O)(O)OP(=O)(O)O)[C@@H](O)[C@H]2O)c(=O)[nH]1 [GDP],Effect on paclitaxel-induced tubulin assembly,tubulin [1]; 5 μM GDP,significant inhibitory effect
same,Effect on paclitaxel-induced tubulin assembly,tubulin [1]; 100 μM GDP,almost totally eliminated
same,Increase of the IC50 when 2 mM MgCl2 was added,tubulin [1]; 57 vs 15 μM,~4 fold
same,IC50 with subtilisin-treated tubulin lower than value obtained with MAPs,[2],about 40%
same,"Mean microtubule length ± SD, Average",microtubules; 5 μM GDP,2.8 ± 2.1 μm
same,"Mean microtubule length ± SD, Experiment I",microtubules; 5 μM GDP,3.7 ± 2.2 μm
same,"Mean microtubule length ± SD, Experiment II",microtubules; 5 μM GDP,2.1 ± 1.5 μm
same,"Mean microtubule length ± SD, Average",microtubules; 10 μM GDP,2.8 ± 2.1 μm
same,"Mean microtubule length ± SD, Experiment I",microtubules; 10 μM GDP,3.5 ± 2.3 μm
same,"Mean microtubule length ± SD, Experiment II",microtubules; 10 μM GDP,2.2 ± 1.6 μm
same,"Mean microtubule length ± SD, Average",microtubules; 50 μM GDP,2.7 ± 2.4 μm
same,"Mean microtubule length ± SD, Experiment I",microtubules; 50 μM GDP,4.5 ± 3.2 μm
same,"Mean microtubule length ± SD, Experiment II",microtubules; 50 μM GDP,2.0 ± 1.5 μm
same,Change in average microtubule length,microtubules; whatever the GDP concentration (5-50 μM),essentially no change
same,Displacement of fluorescent taxoid analog from microtubules,[3],unable to displace the fluorescent taxoid
same,Kd,tubulin E-site,0.02 to 0.06 µM
Nc1nc2c(ncn2[C@@H]2O[C@H](COP(=O)(O)OP(=O)(O)OP(=O)(O)O)[C@@H](O)[C@H]2O)c(=O)[nH]1 [GTP],Effect on paclitaxel-induced tubulin assembly,tubulin [1]; no exogenous GTP,enhancing assembly
O=c1[nH]cnc2c1ncn2[C@@H]1O[C@H](COP(=O)(O)OP(=O)(O)O)[C@@H](O)[C@H]1O [IDP],Effect on paclitaxel-induced tubulin assembly,tubulin [1]; no exogenous GTP,"had any inhibitory effect, nor did"
O=c1[nH]cnc2c1ncn2[C@@H]1O[C@H](COP(=O)(O)OP(=O)(O)OP(=O)(O)O)[C@@H](O)[C@H]1O [ITP],Effect on paclitaxel-induced tubulin assembly,tubulin [1]; no exogenous GTP,stimulatory
O=c1ccn([C@@H]2O[C@H](COP(=O)(O)OP(=O)(O)O)[C@@H](O)[C@H]2O)c(=O)[nH]1 [UDP],Effect on paclitaxel-induced tubulin assembly,tubulin [1]; no exogenous GTP,"had any inhibitory effect, nor did"
O=c1ccn([C@@H]2O[C@H](COP(=O)(O)OP(=O)(O)OP(=O)(O)O)[C@@H](O)[C@H]2O)c(=O)[nH]1 [UTP],Effect on paclitaxel-induced tubulin assembly,tubulin [1]; no exogenous GTP,stimulatory
O=c1[nH]c(=O)c2ncn([C@@H]3O[C@H](COP(=O)(O)OP(=O)(O)OP(=O)(O)O)[C@@H](O)[C@H]3O)c2[nH]1 [XTP],Effect on paclitaxel-induced tubulin assembly,tubulin [1]; no exogenous GTP,stimulatory
COc1cc2cc(c1Cl)N(C)C(=O)C[C@H](OC(=O)[C@H](C)N(C)C(C)=O)[C@]1(C)O[C@H]1[C@H](C)[C@@H]1C[C@@](O)(NC(=O)O1)[C@H](OC)/C=C/C=C(\C)C2 [maytansine],IC50,tubulin [1],< 5 µM
same,IC50,tubulin with MAPs,< 5 µM
"CC(=O)O[C@H]1C(=O)[C@@]2(C)[C@H]([C@H](OC(=O)c3ccccc3)[C@]3(O)C[C@H](OC(=O)[C@H](O)[C@@H](NC(=O)c4ccccc4)c4ccccc4)C(C)=C1C3(C)C)[C@]1(OC(C)=O)CO[C@@H]1C[C@@H]2O [paclitaxel, Paclitaxel]",Extent of tubulin assembly,"tubulin [1]; tubulin and paclitaxel both at 10 μM, no GTP, no MAPs",negligible assembly
same,Reduction in critical concentration by subtilisin treatment,tubulin [4]; 15 μM to 1.6 μM,~10 fold
same,Critical concentration of tubulin,"tubulin [4]; 30 °C, MAPs alone added",about 3.5 μM
same,Critical concentration of tubulin,tubulin [4]; both MAPs and GTP added,less than 1 μM
same,Critical concentration of subtilisin-treated tubulin,tubulin [4]; subtilisin-treated tubulin,1.6 µM
same,Critical concentration of tubulin,"tubulin [5]; no GTP, no MAPs, obtained previously",22 to 28 µM
same,Critical concentration of tubulin,"tubulin [5]; with MAPs, different protein preparations",2 to 5 µM
"COc1cc([C@@H]2c3cc4c(cc3[C@H](O)[C@H]3COC(=O)[C@H]23)OCO4)cc(OC)c1OC [podophyllotoxin, Podophyllotoxin]",IC50,tubulin with MAPs,< 5 µM

# — paper PMC2659725 (Archives of biochemistry and biophysics, 2009)
